Measured values taken from PMC7368294 (Proceedings of the National Academy of Sciences of the …, 2020).
Where two headings read alike, the source gives them in different places.

How the values were obtained:
Dα1/Dα2/Dβ1 nAChR [1] = target: T1, Dα1/Dα2/Dβ1 nAChR (Drosophila melanogaster, UniProt P04755+P09478+P17644); experiment: two-electrode voltage clamp of Xenopus oocytes, agonist concentration-response; type: cell-based
T1 sequence (P09478 22-567): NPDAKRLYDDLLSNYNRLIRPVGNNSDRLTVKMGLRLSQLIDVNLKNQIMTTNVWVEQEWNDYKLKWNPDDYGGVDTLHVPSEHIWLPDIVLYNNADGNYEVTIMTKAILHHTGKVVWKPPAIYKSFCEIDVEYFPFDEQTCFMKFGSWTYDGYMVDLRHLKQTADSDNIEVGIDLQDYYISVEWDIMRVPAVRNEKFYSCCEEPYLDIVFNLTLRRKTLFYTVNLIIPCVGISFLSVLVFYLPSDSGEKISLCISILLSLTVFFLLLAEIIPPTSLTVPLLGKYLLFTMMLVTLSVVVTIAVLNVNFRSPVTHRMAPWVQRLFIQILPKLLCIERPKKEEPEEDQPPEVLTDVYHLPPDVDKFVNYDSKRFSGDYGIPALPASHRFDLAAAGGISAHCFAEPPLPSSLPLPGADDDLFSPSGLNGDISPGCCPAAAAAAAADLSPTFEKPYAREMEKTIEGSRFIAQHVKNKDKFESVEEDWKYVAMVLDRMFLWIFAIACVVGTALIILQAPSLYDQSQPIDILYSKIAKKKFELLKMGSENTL
T1 sequence (P17644 22-576): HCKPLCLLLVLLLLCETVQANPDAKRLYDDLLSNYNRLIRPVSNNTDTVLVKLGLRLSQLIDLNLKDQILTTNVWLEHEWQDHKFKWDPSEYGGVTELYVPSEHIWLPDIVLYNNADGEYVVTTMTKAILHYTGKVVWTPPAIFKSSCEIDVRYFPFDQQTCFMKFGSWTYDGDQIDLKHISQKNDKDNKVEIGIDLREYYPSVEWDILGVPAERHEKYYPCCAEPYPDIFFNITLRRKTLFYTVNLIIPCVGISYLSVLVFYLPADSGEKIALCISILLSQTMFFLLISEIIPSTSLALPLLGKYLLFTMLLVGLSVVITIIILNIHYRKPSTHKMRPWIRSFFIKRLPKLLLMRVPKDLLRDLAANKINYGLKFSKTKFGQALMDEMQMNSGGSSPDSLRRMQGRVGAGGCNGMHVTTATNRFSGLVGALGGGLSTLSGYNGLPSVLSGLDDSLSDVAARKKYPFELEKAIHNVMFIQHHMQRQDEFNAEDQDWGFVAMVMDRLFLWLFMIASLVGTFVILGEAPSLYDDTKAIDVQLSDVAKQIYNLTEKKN
T1 sequence (P04755 25-521): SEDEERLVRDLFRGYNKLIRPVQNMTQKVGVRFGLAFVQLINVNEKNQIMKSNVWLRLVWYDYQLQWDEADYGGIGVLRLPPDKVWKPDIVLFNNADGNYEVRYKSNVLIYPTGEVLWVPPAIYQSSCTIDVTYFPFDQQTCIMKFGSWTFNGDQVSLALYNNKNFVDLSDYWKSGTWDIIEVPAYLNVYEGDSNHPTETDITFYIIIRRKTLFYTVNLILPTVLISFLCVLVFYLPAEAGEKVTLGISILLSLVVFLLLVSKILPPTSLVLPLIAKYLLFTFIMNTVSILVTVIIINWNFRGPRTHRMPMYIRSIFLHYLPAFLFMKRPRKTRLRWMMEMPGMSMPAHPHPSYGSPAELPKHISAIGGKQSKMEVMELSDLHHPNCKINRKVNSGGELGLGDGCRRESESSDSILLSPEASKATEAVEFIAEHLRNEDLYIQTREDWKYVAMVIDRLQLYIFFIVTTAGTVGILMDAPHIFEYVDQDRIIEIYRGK

Dα1/Dα2/Dβ1/Dβ2 nAChR [2] = target: T2, Dα1/Dα2/Dβ1/Dβ2 nAChR (Drosophila melanogaster, UniProt P04755+P09478+P17644+P25162); experiment: as above; type: cell-based
Dα1/Dβ1/Dβ2 nAChR [3] = target: T3, Dα1/Dβ1/Dβ2 nAChR (Drosophila melanogaster, UniProt P04755+P09478+P25162); experiment: as above; type: cell-based
T3 sequence (P09478 22-567): T1 sequence (P09478 22-567)
T3 sequence (P04755 25-521): T1 sequence (P04755 25-521)
T3 sequence (P25162 19-519): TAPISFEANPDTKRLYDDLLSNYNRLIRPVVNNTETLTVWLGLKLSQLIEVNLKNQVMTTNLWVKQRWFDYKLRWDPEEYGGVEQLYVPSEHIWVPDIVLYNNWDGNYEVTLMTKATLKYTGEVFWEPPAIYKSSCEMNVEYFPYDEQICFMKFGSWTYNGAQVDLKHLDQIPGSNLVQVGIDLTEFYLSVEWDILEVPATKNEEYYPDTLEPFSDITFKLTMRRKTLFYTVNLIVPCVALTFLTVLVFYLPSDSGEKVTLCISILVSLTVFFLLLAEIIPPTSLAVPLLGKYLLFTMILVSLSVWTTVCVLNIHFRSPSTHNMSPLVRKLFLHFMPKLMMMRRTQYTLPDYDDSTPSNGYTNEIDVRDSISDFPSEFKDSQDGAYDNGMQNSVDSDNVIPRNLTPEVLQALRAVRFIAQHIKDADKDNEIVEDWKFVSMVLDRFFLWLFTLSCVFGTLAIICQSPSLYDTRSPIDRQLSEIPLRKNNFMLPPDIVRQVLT

Dα1/Dβ1 nAChR [4] = target: T4, Dα1/Dβ1 nAChR (Drosophila melanogaster, UniProt P04755+P09478); experiment: two-electrode voltage clamp of Xenopus oocytes, agonist concentration-response; type: cell-based
T4 sequence (P09478 22-567): T1 sequence (P09478 22-567)
T4 sequence (P04755 25-521): T1 sequence (P04755 25-521)
Procedure, shortened: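 Oocytes were collagenase-defolliculated, injected with subunit and cofactor cRNAs (100 ng⋅μL−1 each) and kept 3–7 d at 16 °C. Cells were clamped at −100 mV and perfused with saline containing 0.5 μM atropine. Agonists were applied 5 s at 3-min intervals after stable 100 μM ACh responses. Peak currents were normalized to 100 μM ACh and Hill-fitted. n = 5, ≥2 frogs; DMSO <0.1%.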

Dα1/Dβ1/Dβ2 nAChR [5] = target: T3, Dα1/Dβ1/Dβ2 nAChR; experiment: cell-based; design: species or system Xenopus laevis oocytes; details: Oocyte
Dα1/Dβ1/Dβ2 nAChR [6] = target: T3, Dα1/Dβ1/Dβ2 nAChR; experiment: cell-based; design: species or system Xenopus laevis oocytes
Dα1/Dα2/Dβ1/Dβ2 nAChR [7] = target: T2, Dα1/Dα2/Dβ1/Dβ2 nAChR; experiment: cell-based; design: species or system Xenopus laevis oocytes
Dα1/Dα2/Dβ1 nAChR [8] = target: T1, Dα1/Dα2/Dβ1 nAChR; experiment: cell-based; design: species or system Xenopus laevis oocytes
Dα1/Dβ1 nAChR [9] = target: T4, Dα1/Dβ1 nAChR; experiment: cell-based; design: species or system Xenopus laevis oocytes

## N#C/N=C1\SCCN1Cc1ccc(Cl)nc1 [thiacloprid]
Dα1/Dα2/Dβ1 nAChR [1]
  EC50: 234 nM
Dα1/Dα2/Dβ1/Dβ2 nAChR [2]
  EC50: 70.8 nM
Dα1/Dβ1/Dβ2 nAChR [3]
  EC50: 18.6 nM
Dα1/Dβ1 nAChR [4]
  EC50: 22.9 nM
Dα1/Dβ1/Dβ2 nAChR [5]; read-out: Thiacloprid / Imax
  Emax: 5.6 ± 0.5%

## CN/C(=N\[N+](=O)[O-])NCc1cnc(Cl)s1 [clothianidin]
Dα1/Dβ1 nAChR [4]
  EC50: 61.7 nM
Dα1/Dβ1/Dβ2 nAChR [6]
  EC50: 219 nM
Dα1/Dα2/Dβ1/Dβ2 nAChR [7]
  EC50: 309 nM
Dα1/Dα2/Dβ1 nAChR [8]
  EC50: 2950 nM
Dα1/Dβ1/Dβ2 nAChR [5]; read-out: Clothianidin / Imax / ND
  Emax: 41.1 ± 1.1%

## O=[N+]([O-])NC1=NCCN1Cc1ccc(Cl)nc1 [imidacloprid]
Dα1/Dα2/Dβ1 nAChR [1]
  EC50: 407 nM
Dα1/Dα2/Dβ1/Dβ2 nAChR [2]
  EC50: 120 nM
Dα1/Dβ1/Dβ2 nAChR [3]
  EC50: 107 nM
Dα1/Dβ1 nAChR [9]
  EC50: 174 nM
Dα1/Dβ1/Dβ2 nAChR [5]; read-out: Imidacloprid / Imax
  Emax: 24.4 ± 2.2%
